A word on the MIC99: it is the lowest concentration that inhibits either 99% of growth or 99% of the strains tested, depending on the study.

Bounds are passed on as bounds.

Data on five compounds can be found in ChEMBL document CHEMBL5620421, “2,6-Disubstituted 7-(naphthalen-2-ylmethyl)-7H-purines as a new class of potent antitubercular agents inhibiting DprE1” (Eur J Med Chem, 2023).

Holding throughout (format): functional
What all share (settings): time 14-21 day

Assay [1] has as its system Mycobacterium tuberculosis. In words: Antimycobacterial activity against isoniazid/ethambutol/rifampin/streptomycin/amikacin/gentamicin/clofazimine/ofloxacin resistant MDR/XDR clinical isolate Mycobacterium tuberculosis PRAHA 1 assessed as inhibition of mycobacterial growth measured after 14 to 21 days of incubation by Sulas semisynthetic medium based assay. Put shortly: (§1)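 Clinical MDR/XDR M. tuberculosis isolates were tested by the Sula's semisynthetic medium micromethod. Compounds in DMSO at 1000 to 0.5 μmol/L, in twofold-type steps. Incubation at 37 °C, read at 14 and 21 days. MIC99 is the lowest concentration inhibiting >99% of growth. Drug resistance or susceptibility of each isolate is to amikacin, clofazimine, gentamicin, ofloxacin, streptomycin and the others listed.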

The subject of assay [2] is Mycobacterium tuberculosis. In words: Antimycobacterial activity against isoniazid/ethambutol/rifampin/streptomycin/amikacin/gentamicin/clofazimine/ofloxacin resistant MDR/XDR clinical isolate Mycobacterium tuberculosis PRAHA 4 assessed as inhibition of mycobacterial growth measured after 14 to 21 days of incubation by Sulas semisynthetic medium based assay. Summed up: as §1

Assay [3] relates to Mycobacterium tuberculosis. Nature of the assay: Antimycobacterial activity against isoniazid/ethambutol/rifampin/streptomycin/amikacin/gentamicin/clofazimine/ofloxacin resistant MDR/XDR clinical isolate Mycobacterium tuberculosis PRAHA 131 assessed as inhibition of mycobacterial growth measured after 14 to 21 days of incubation by Sulas semisynthetic medium based assay. Summed up: as §1

Assay [4] relates to Mycobacterium tuberculosis. Nature of the assay: Antimycobacterial activity against isoniazid/ethambutol/rifampin/streptomycin/amikacin/gentamicin/clofazimine/ofloxacin resistant MDR/XDR clinical isolate Mycobacterium tuberculosis 9449/2007 assessed as inhibition of mycobacterial growth measured after 14 to 21 days of incubation by Sulas semisynthetic medium based assay. Put shortly:
as §1

Assay [5] relates to Mycobacterium tuberculosis. In words: Antimycobacterial activity against isoniazid/ethambutol/rifampin/streptomycin/amikacin/gentamicin/clofazimine/ofloxacin resistant MDR/XDR clinical isolate Mycobacterium tuberculosis 234/2005 assessed as inhibition of mycobacterial growth measured after 14 to 21 days of incubation by Sulas semisynthetic medium based assay. Put shortly: as §1

The subject of assay [6] is Mycobacterium tuberculosis. Nature of the assay: Antimycobacterial activity against isoniazid/ethambutol/rifampin/streptomycin/amikacin/gentamicin/clofazimine/ofloxacin resistant MDR/XDR clinical isolate Mycobacterium tuberculosis 7357/1998 assessed as inhibition of mycobacterial growth measured after 14 to 21 days of incubation by Sulas semisynthetic medium based assay. Summed up:
as §1

Assay [7] relates to Mycobacterium tuberculosis. In words: Antimycobacterial activity against isoniazid/ethambutol/rifampin/streptomycin/amikacin/gentamicin/clofazimine/ofloxacin resistant MDR/XDR clinical isolate Mycobacterium tuberculosis 8666/2010 assessed as inhibition of mycobacterial growth measured after 14 to 21 days of incubation by Sulas semisynthetic medium based assay. Put shortly:
as §1

As for `CO[C@H]1/C=C/O[C@@]2(C)Oc3c(C)c(O)c4c(O)c(c(/C=N/N5CCN(C)CC5)c(O)c4c3C2=O)NC(=O)/C(C)=C\C=C\[C@H](C)[C@H](O)[C@@H](C)[C@@H](O)[C@@H](C)[C@H](OC(C)=O)[C@@H]1C` [RIFAMPIN], the MIC99 in assay [1], in assay [2], in assay [3], in assay [4], in assay [5] and in assay [6] was greater than 8 µM in each case. In assay [7], the MIC99 is greater than 8 µM.

On to GENTAMICIN, for which, in assay [3], the MIC99 is greater than 8 µM.

Regarding `CN[C@@H]1[C@H](O[C@H]2[C@H](O[C@H]3[C@H](O)[C@@H](O)[C@H](N=C(N)N)[C@@H](O)[C@@H]3N=C(N)N)O[C@@H](C)[C@]2(O)C=O)O[C@@H](CO)[C@H](O)[C@H]1O` [STREPTOMYCIN], the MIC99 in assay [2], in assay [3], in assay [4], in assay [6] and in assay [7] was greater than 32 µM in each case.

Take `CC1COc2c(N3CCN(C)CC3)c(F)cc3c(=O)c(C(=O)O)cn1c23` (stereo not given) [OFLOXACIN]: in assay [2], the MIC99 was greater than 16 µM.

For the compound `NCC[C@H](O)C(=O)N[C@@H]1C[C@H](N)[C@@H](O[C@H]2O[C@H](CN)[C@@H](O)[C@H](O)[C@H]2O)[C@H](O)[C@H]1O[C@H]1O[C@H](CO)[C@@H](O)[C@H](N)[C@H]1O` [AMIKACIN], the MIC99 in assay [3] is greater than 32 µM.
